In ChEMBL document CHEMBL1156303, “Synthesis and SAR of N-(4-(4-alklylpiperazin-1-yl)phenyl)benzamides as muscarinic acetylcholine receptor subtype 1 (M1) anatgonists” (Bioorg Med Chem Lett, 2010):

What was measured:
[1] = biological target: T1, Muscarinic acetylcholine receptor M5 (Homo sapiens, UniProt P08912); assay: Antagonist activity at human muscarinic M5 receptor expressed in CHO-K1 cells assessed as inhibition of acetylcholine-induced calcium mobilization; type: functional, cell-based
T1 sequence (P08912 whole entry): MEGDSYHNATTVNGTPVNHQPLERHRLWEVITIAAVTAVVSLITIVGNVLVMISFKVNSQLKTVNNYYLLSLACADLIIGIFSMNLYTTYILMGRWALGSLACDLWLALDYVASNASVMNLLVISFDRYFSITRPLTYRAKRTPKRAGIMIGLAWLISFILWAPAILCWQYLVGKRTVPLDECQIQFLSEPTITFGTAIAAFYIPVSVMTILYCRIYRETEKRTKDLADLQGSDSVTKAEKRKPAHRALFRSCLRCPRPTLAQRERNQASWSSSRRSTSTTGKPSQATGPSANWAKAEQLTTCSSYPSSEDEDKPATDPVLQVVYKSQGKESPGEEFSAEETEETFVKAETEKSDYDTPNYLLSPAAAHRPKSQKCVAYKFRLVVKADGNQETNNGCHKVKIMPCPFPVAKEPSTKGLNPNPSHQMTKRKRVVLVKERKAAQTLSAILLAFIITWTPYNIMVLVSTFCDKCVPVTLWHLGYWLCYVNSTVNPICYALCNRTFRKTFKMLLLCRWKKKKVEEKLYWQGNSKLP

[2] = biological target: Muscarinic acetylcholine receptor M3 (Homo sapiens, UniProt P20309); assay: Antagonist activity at human muscarinic M3 receptor expressed in CHO-K1 cells assessed as inhibition of acetylcholine-induced calcium mobilization; type: functional, cell-based
[3] = biological target: T2, Muscarinic acetylcholine receptor M2 (Homo sapiens, UniProt P08172); assay: Antagonist activity at human muscarinic M2 receptor expressed in CHO-K1 cells coexpressing Gqi5 chimeric G-protein assessed as inhibition of acetylcholine-induced calcium mobilization; type: functional, cell-based
T2 sequence (P08172 whole entry): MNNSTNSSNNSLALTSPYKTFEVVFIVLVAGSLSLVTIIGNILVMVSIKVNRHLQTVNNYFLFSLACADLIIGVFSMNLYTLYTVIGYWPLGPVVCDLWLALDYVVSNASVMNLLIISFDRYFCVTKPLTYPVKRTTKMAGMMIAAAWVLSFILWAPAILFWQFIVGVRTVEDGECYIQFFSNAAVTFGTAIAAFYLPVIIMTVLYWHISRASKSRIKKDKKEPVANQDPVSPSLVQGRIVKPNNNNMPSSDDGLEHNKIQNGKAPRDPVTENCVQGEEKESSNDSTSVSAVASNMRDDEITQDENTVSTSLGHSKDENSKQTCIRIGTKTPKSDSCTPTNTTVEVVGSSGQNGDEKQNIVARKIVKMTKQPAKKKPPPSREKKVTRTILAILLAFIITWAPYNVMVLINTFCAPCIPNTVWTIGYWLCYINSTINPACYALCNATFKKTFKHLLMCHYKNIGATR
Procedure, shortened: (§1)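 Stable muscarinic cell lines (hM2 and hM4 stably transfected with Gqi5 chimera) plated overnight, then loaded with 2 µM Fluo-4 AM in HBSS with 20 mM HEPES and 2.5 mM probenecid, pH 7.4, for 45 min at 37°C. Dye replaced with assay buffer. Cells pre-incubated with compound at 10 µM or across a concentration-response curve, then challenged with sub-maximal acetylcholine or carbachol. Read-out: calcium mobilization.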

[4] = biological target: T3, Muscarinic acetylcholine receptor M4 (Homo sapiens, UniProt P08173); assay: Antagonist activity at human muscarinic M4 receptor expressed in CHO-K1 cells coexpressing Gqi5 chimeric G-protein assessed as inhibition of acetylcholine-induced calcium mobilization; type: functional, cell-based; procedure, shortened: as §1
T3 sequence (P08173 whole entry): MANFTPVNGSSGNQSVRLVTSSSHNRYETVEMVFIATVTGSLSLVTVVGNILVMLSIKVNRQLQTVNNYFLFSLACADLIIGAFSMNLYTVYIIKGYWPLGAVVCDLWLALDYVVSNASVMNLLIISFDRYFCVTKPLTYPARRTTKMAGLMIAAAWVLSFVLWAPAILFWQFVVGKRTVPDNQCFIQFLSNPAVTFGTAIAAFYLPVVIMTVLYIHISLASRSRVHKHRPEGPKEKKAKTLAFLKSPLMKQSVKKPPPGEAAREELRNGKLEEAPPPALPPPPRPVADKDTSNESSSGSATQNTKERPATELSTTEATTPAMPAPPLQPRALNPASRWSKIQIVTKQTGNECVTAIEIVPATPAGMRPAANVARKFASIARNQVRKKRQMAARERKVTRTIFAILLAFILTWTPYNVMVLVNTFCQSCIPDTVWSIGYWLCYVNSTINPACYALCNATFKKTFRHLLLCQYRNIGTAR

[5] = biological target: T4, Muscarinic acetylcholine receptor M1 (Homo sapiens, UniProt P11229); assay: Antagonist activity at human muscarinic M1 receptor expressed in CHO-K1 cells assessed as inhibition of acetylcholine-induced calcium mobilization; type: functional, cell-based
T4 sequence (P11229 whole entry): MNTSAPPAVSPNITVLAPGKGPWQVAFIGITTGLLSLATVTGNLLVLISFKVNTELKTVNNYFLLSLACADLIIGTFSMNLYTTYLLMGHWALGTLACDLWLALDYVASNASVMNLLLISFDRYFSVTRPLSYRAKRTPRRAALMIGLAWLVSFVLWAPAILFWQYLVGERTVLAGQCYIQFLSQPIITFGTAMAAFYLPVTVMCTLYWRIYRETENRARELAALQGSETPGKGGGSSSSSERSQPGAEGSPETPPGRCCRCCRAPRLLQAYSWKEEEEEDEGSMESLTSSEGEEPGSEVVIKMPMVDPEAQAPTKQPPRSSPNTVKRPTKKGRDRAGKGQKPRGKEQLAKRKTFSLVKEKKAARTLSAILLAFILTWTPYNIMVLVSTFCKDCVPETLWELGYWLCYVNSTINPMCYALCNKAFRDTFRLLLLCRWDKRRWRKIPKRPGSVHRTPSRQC

[6] = Selectivity ratio of muscarinic M3 receptor over muscarinic M2 receptor
[7] = biological target: T5, Muscarinic acetylcholine receptor M5 (Homo sapiens) (UniProt P08912); assay: Antagonist activity at human muscarinic M5 receptor expressed in CHO-K1 cells assessed as inhibition of acetylcholine-induced calcium mobilization at 10 uM; type: functional, cell-based
T5 sequence (whole entry): T1 sequence (P08912 whole entry)

Chain of Muscarinic acetylcholine receptor M3 (P20309 whole entry): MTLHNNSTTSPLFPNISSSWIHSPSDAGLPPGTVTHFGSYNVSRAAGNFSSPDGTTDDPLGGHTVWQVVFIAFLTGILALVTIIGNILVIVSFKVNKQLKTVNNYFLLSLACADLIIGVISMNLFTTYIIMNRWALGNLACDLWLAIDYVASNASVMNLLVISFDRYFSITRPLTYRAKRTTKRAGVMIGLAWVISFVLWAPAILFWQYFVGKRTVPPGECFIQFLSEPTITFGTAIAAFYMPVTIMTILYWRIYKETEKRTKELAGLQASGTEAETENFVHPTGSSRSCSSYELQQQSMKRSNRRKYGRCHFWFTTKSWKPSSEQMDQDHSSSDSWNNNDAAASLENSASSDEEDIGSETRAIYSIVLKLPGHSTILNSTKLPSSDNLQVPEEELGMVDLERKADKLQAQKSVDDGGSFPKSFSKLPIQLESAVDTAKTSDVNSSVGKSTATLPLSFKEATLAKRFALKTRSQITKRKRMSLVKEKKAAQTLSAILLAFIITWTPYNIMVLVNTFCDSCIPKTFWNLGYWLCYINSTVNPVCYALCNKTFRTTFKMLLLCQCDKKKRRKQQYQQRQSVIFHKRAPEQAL

SMILES | IC50 [1] [µM] | IC50 [2] [µM] | IC50 [3] [µM] | IC50 [4] [µM] | IC50 [5] [µM] | IC50 [7] [µM] | Selectivity ratio [6]
CCN1CCN(c2ccc(NC(=O)c3cc(C(F)(F)F)ccc3C(F)(F)F)cc2Cl)CC1 | 4.1 | 4.2 | 2.7 | 1.5 | 0.49 | – | –
CCN1CCN(c2ccc(NC(=O)c3ccc(F)c(F)c3)cc2Cl)CC1 | > 10 | > 10 | > 10 | > 10 | 4.7 | – | –
CCN1CCN(c2ccc(NC(=O)c3cccc(C(F)(F)F)c3)cc2Cl)CC1 | 4.1 | 4.3 | > 10 | 3.7 | 2.9 | – | –
CCN1CCN(c2ccc(NC(=O)c3c(F)c(F)c(F)c(F)c3F)cc2Cl)CC1 | 0.83 | 3.7 | – | – | 0.35 | – | –
Cc1ccc(N2C[C@@H]3[C@H](C2)[C@H]3NC(=O)C(O)(c2ccccc2)C2CCCCC2)cc1 (stereo partly specified) | – | – | – | – | – | – | 20
CCN1CCN(c2ccc(NC(=O)c3cc(C(F)(F)F)cc(C(F)(F)F)c3)cc2Cl)CC1 | > 10 | > 10 | > 10 | 3.7 | 2.6 | 10 | –

More lines, main results first:

IC50 [1] [µM] | IC50 [2] [µM] | IC50 [3] [µM] | IC50 [4] [µM] | IC50 [5] [µM] | IC50 [7] [µM] | SMILES | Selectivity ratio [6]
1.3 | 5.6 | – | – | 0.82 | – | CCN1CCN(c2ccc(NC(=O)c3ccccc3OC)cc2Cl)CC1 | –
2.3 | – | – | – | 0.96 | – | CCN1CCN(c2ccc(NC(=O)c3ccccc3Cl)cc2Cl)CC1 | –
3.5 | > 10 | – | – | 2.1 | – | CCN1CCN(c2ccc(NC(=O)c3cccc(C)c3)cc2Cl)CC1 | –
6.9 | 3.7 | > 10 | > 10 | 2.9 | – | CCN1CCN(c2ccc(NC(=O)c3ccc(C)cc3)cc2Cl)CC1 | –
> 10 | > 10 | – | – | 3.2 | – | CCN1CCN(c2ccc(NC(=O)c3ccc(OC)cc3)cc2Cl)CC1 | –
> 10 | > 10 | > 10 | > 10 | 3.2 | – | CCN1CCN(c2ccc(NC(=O)c3ccccc3)cc2Cl)CC1 | –
